Measurements collected from several papers.
Target: MAP kinase-interacting serine/threonine-protein kinase 1 (MKNK1, Homo sapiens, UniProt Q9BUB5)

Structure (SMILES)	test	setting	measurement	value
Nc1nc(Nc2ccccc2)sc1C(=O)c1c(F)cccc1F	enzyme activity, inhibitor	10 µM	remaining activity	110%
CC/C(=N\NC(=O)NCc1cccc(O)c1)c1ccc(O)c(C)c1O	enzyme activity, inhibitor	0.1 µM	inhibition	0.4%
N#CCCc1ccc2c(c1)-c1[nH]c3ccc([N+](=O)[O-])cc3c1CC(=O)N2	cell-free assay	0.5 µM	remaining signal	66.7%
CCC(=O)N[C@@H]1CC[C@H](C(=O)N(C)c2ccc(-c3nc4ccccc4o3)cc2)C1	cell-free assay, competition with immobilised ligand	1 µM	remaining binding	95%
Cn1c(=O)n(-c2ccc(C(C)(C)C#N)cc2)c2c3cc(-c4cnc5ccccc5c4)ccc3ncc21	enzyme activity, inhibitor	10 µM	remaining activity	101%
CC[C@H](CO)Nc1nc(NCc2ccccc2)c2ncn(C(C)C)c2n1	cell-free assay	0.5 µM	remaining signal	96.4%
O=C(Nc1cnn(-c2csc(C(=O)NC3COC3)c2)c1)Nc1ccccc1Cl	enzyme activity, inhibitor	5 µM	remaining activity	94.3%
CN(c1ncccc1CNc1nc(Nc2ccc3c(c2)CC(=O)N3)ncc1C(F)(F)F)S(C)(=O)=O	enzyme activity, inhibitor	1 µM	inhibition	3.8%
CC(C)(C)c1nc(-c2cccc(NS(=O)(=O)c3c(F)cccc3F)c2F)c(-c2ccnc(N)n2)s1	enzyme activity, inhibitor, radiometric	1 µM	remaining activity	128%
Cc1ccc(C(=O)Nc2ccc(CN3CCN(C)CC3)c(C(F)(F)F)c2)cc1C#Cc1cnc2cccnn12	enzyme activity, inhibitor	23.5 nM	remaining activity	98%
CN(C)c1ncnc(-c2ccc3nc(Nc4cc(CN5CCN(C(=O)CC(F)(F)F)CC5)ccn4)[nH]c3c2)c1Cl	cell-free assay, competition with immobilised ligand	1 µM	remaining binding	62%
COc1cc2ncnc(Nc3ccc(Oc4ccccc4)cc3C)c2cc1OC	enzyme activity, inhibitor	1 µM	inhibition	2%
COc1cc(Nc2cnc(C#N)c(O[C@H](C)CN(C)C)n2)ncc1-c1cnn(C)c1	enzyme activity, inhibitor, radiometric	10 µM	remaining activity	90%
FC(F)(F)Oc1cccc(-c2cnc3ccc(-c4ccncc4)nn23)c1	enzyme activity, inhibitor, radiometric	5 µM	activity vs control	72%
COc1cc(Nc2c(C#N)cnc3cc(OCCCN4CCN(C)CC4)c(OC)cc23)c(Cl)cc1Cl	cell-free assay	0.5 µM	remaining signal	96.9%
COc1ccc2c(c1)O[C@H](c1ccc(OC)c(OC)c1)C[C@@H]2NC(=O)C1(c2ccc3c(c2)OC(F)(F)O3)CC1	cell-free assay, competition with immobilised ligand	1 µM	remaining binding	81%
Nc1ncnc2occ(-c3ccc(NC(=O)Nc4cc(C(F)(F)F)ccc4F)cc3)c12	cell-free assay, inhibitor	20 µM	remaining signal	0%
CCCCN(CCCC)C(=O)CN1C[C@H](c2cc(OC)c3c(c2)OCO3)[C@@H](C(=O)O)[C@@H]1CC(C)(C)CCC	cell-free assay, competition with immobilised ligand	1 µM	remaining binding	93.3%
Nc1nc(NC2CCCCC2)sc1C(=O)c1ccccc1	enzyme activity, inhibitor	10 µM	remaining activity	105%
CNC(=O)c1ccc(Nc2ncc(C(F)(F)F)c(NCc3nccnc3N(C)S(C)(=O)=O)n2)cc1	cell-free assay, competition with immobilised ligand	0.1 µM	remaining binding	83%
Oc1cccc(-c2nc(N3CCOCC3)c3oc4ncccc4c3n2)c1	enzyme activity, inhibitor	10 µM	remaining activity	97%
Cc1nc(C2CCN(C(=O)c3ccc(OC(F)(F)F)cc3N)CC2)c2ncc(N3CCN(C)CC3)cc2n1	cell-free assay, competition with immobilised ligand	1 µM	remaining binding	100%
CS(=O)(=O)Nc1cccc(-c2csc(NC(=O)CSc3nc4nccnc4c(=O)n3CCc3ccccc3)n2)c1	enzyme activity, inhibitor	10 µM	inhibition	-14%
